The record followed here is ChEMBL document CHEMBL4602632, “Synthesis and anti-Mycobacterium tuberculosis activity of imide-β-carboline and carbomethoxy-β-carboline derivatives” (Eur J Med Chem, 2020).

≈ marks a conversion by molar mass, not a printed value.

In data set [1] the test system is Mycobacterium tuberculosis. The data set is described as follows: Antimycobacterial activity against Mycobacterium tuberculosis H37Rv assessed as reduction in bacterial growth incubated for 7 days by resazurin dye based assay. Format: functional. The settings on record: 168 h. In a few lines: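 REMA broth microdilution: DMSO stocks diluted in 7H9-OADC, standardized inoculum added, final 0.98 to 250 μg/mL; 7 days at 35 °C in normal atmosphere, then 0.01% resazurin and a further 24 h at 35 °C. Read visually. MIC is the lowest concentration preventing the blue-to-pink change. Three independent assays on different days; isoniazid reference, medium, sterility and growth ±2.5% DMSO controls.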
A general note: Resazurin is reduced to fluorescent resorufin, in cell work by metabolically active cells.

Data set [2] in a line: Selectivity index, ratio of CC50 for African green monkey Vero cells to MIC for Mycobacterium tuberculosis BRF57. Format: toxicity.
Data set [3] can be described thus: Selectivity index, ratio of CC50 for African green monkey Vero cells to MIC for Mycobacterium tuberculosis 19. Format: toxicity.
A short description of data set [4]: Selectivity index, ratio of CC50 for African green monkey Vero cells to MIC for Mycobacterium tuberculosis 3614. Format: toxicity.
A short description of data set [5]: Cytotoxicity against African green monkey Vero cells assessed as reduction in cell viability incubated for 24 hrs by MTT assay. Format: cell-based. The settings on record: chlorocebus sabaeus. In a few lines: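 VERO (ATCC CCL81) cells grown in DMEM with 10% FBS at 37 °C, 5% CO₂. Seeded at 5 × 10⁴ cells/well for 24 h, then exposed to 1.95–1000 μg/mL in DMEM for 24 h. Washed with PBS, MTT (2 mg/mL in PBS) added for 4 h, dissolved in DMSO, A550 read. CC50 is the highest concentration leaving 50% of cells viable versus control. Three independent assays.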

The nature of data set [6]: Selectivity index, ratio of CC50 for African green monkey Vero cells to MIC for Mycobacterium tuberculosis H37Rv. Format: toxicity. In a few lines:
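Selectivity index computed as the CC50 from VERO MTT assay divided by the REMA MIC against H37Rv.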

Data set [7] in a line: Selectivity index, ratio of CC50 for African green monkey Vero cells to MIC for Mycobacterium tuberculosis 73A. Format: toxicity.
Data set [8] is described as follows: Selectivity index, ratio of CC50 for African green monkey Vero cells to MIC for Mycobacterium tuberculosis BRF45. Format: toxicity.
Data set [9] is described as follows: Selectivity index, ratio of CC50 for African green monkey Vero cells to MIC for Mycobacterium tuberculosis BRF16. Format: toxicity.
A short description of data set [10]: Selectivity index, ratio of CC50 for African green monkey Vero cells to MIC for Mycobacterium tuberculosis BRF14. Format: toxicity.
Data set [11] in a line: Selectivity index, ratio of CC50 for African green monkey Vero cells to MIC for Mycobacterium tuberculosis 71A. Format: toxicity.
A short description of data set [12]: Selectivity index, ratio of CC50 for African green monkey Vero cells to MIC for Mycobacterium tuberculosis 91. Format: toxicity.

As for `O=C(NN1C(=O)CCC1=O)c1cc2c([nH]c3ccccc32)c(-c2cccc([N+](=O)[O-])c2)n1`, the MIC (commonly the lowest concentration that inhibits growth of the organism) in data set [1] was more than 583 µM.

Take `COc1ccc(-c2nc(C(=O)NN3C(=O)CCC3=O)cc3c2[nH]c2ccccc23)cc1`: the minimal inhibitory concentration (MIC) in data set [1] is more than 604 µM.

Consider `NNC(=O)c1ccncc1` [ISONIAZID], for which the MIC in data set [1] is 0.06 µM (≈ 0.00823 µg/mL).

On to `COC(=O)c1cc2c([nH]c3ccccc32)c(-c2ccc(OC)cc2)n1`, for which, in data set [1], the MIC worked out at 579 µM (≈ 192 µg/mL).

With `CN(C)c1ccc(-c2nc(C(=O)NN3C(=O)c4ccccc4C3=O)cc3c2[nH]c2ccccc23)cc1`, the MIC in data set [1] was more than 526 µM.

For `COC(=O)c1cc2c([nH]c3ccccc32)c(-c2cccc([N+](=O)[O-])c2)n1`, in [1], the MIC was 720 µM (≈ 250 µg/mL).

Regarding `O=C(NN1C(=O)c2ccccc2C1=O)c1cc2c([nH]c3ccccc32)c(-c2ccccc2)n1`, the selectivity ratio in data set [2] turned out to be 7.2; in [3], 14.4; in data set [4], 14.4; in data set [6], 7.2; in data set [7] it was 14.4; in [8], 14.4. Besides, the selectivity ratio in data set [9], in data set [10], in data set [11] and in [12] was 7.2 throughout. The minimal inhibitory concentration (MIC) in data set [1] worked out at 289 µM (≈ 125 µg/mL). Also, in [5], the cytotoxic concentration (CC50) (in general, the concentration that lowers cell viability or growth by half) at 24 h stood at 900 µM.

Regarding `O=C(NN1C(=O)c2ccccc2C1=O)c1cc2c([nH]c3ccccc32)c(-c2cccc([N+](=O)[O-])c2)n1`, the selectivity ratio in data set [2] is less than 2.6; in data set [3], 5.2; in data set [4] it was 5.2; in data set [6] it was 5.2; in data set [7], 5.2; in data set [8], 5.2. Besides, the selectivity ratio in [9] is 5.2; in data set [10], 2.6; in data set [11] it was less than 2.6; in [12] it was less than 2.6. The MIC in data set [1] is 262 µM (≈ 125 µg/mL). Further, the CC50 at 24 h in data set [5] is 650 µM.

For the compound `O=C(NN1C(=O)c2ccccc2C1=O)c1cc2c([nH]c3ccccc32)c(-c2ccc(F)cc2)n1`, the selectivity ratio was 6.1 in data set [2]; 12.2 in data set [3]; 12.2 in data set [4]; 6.1 in data set [6]; 12.2 in data set [7]; 12.2 in [8]. Besides, the figures for the selectivity ratio in data set [10], in data set [11] and in [12] were 12.2, 6.1 and 6.1, respectively. The MIC in [1] was found to be 278 µM (≈ 125 µg/mL). For the same compound, the CC50 at 24 h in [5] was 762 µM.

Take `COC(=O)c1cc2c([nH]c3ccccc32)c(-c2ccc(F)cc2)n1`: the MIC in [1] was more than 781 µM.

For the compound `O=C(NN1C(=O)c2ccccc2C1=O)c1cc2c([nH]c3ccccc32)c(-c2ccccc2Cl)n1`, in data set [1], the MIC is 536 µM (≈ 250 µg/mL).

For `COC(=O)c1cc2c([nH]c3ccccc32)c(-c2ccc(N(C)C)cc2)n1`, the selectivity ratio was 3.48 in data set [2]; 13.9 in data set [3]; 13.5 in [4]; 3.48 in data set [6]; 13.9 in data set [7]; 13.9 in data set [8]. The selectivity ratio was 3.48 in data set [9], 1.74 in data set [10], less than 1.74 in data set [11] and 6.96 in data set [12]. The MIC in data set [1] amounted to 362 µM (≈ 125 µg/mL). In addition, the CC50 at 24 h in [5] was determined as 435 µM.

Turning to `COC(=O)c1cc2c([nH]c3ccccc32)c(-c2ccccc2Cl)n1`, in data set [1], the MIC was more than 744 µM.

For `COc1ccc(-c2nc(C(=O)NN3C(=O)c4ccccc4C3=O)cc3c2[nH]c2ccccc23)cc1`, the minimal inhibitory concentration (MIC) in data set [1] is more than 541 µM.

With `COC(=O)c1cc2c([nH]c3ccccc32)c(-c2ccccc2)n1`, the MIC in data set [1] was more than 828 µM.

Turning to `COc1cc(-c2nc(C(=O)NN3C(=O)c4ccccc4C3=O)cc3c2[nH]c2ccccc23)ccc1O`, the MIC in [1] worked out at 523 µM (≈ 250 µg/mL).

As to `COC(=O)c1cc2c([nH]c3ccccc32)c(-c2ccc(O)c(OC)c2)n1`, the MIC in data set [1] came to 718 µM (≈ 250 µg/mL).

For `O=C(NN1C(=O)C=CC1=O)c1cc2c([nH]c3ccccc32)c(-c2ccc(F)cc2)n1`, the MIC in data set [1] was determined as 625 µM (≈ 250 µg/mL).

With `O=C(NN1C(=O)C=CC1=O)c1cc2c([nH]c3ccccc32)c(-c2ccccc2)n1`, the MIC in data set [1] was determined as 654 µM (≈ 250 µg/mL).

As to `O=C(NN1C(=O)CCC1=O)c1cc2c([nH]c3ccccc32)c(-c2ccc(F)cc2)n1`, the selectivity ratio in data set [2] is 2.16; in data set [3], 4.32; in data set [4] it was 4.32; in data set [6] it was 2.16; in data set [7], 8.64; in data set [8], 8.64. Besides, the selectivity ratio in data set [9] stood at 4.32; in data set [10], 4.32; in data set [11] it was 2.16; in [12] it was 2.16. The MIC in data set [1] came to 311 µM (≈ 125 µg/mL). Besides, the CC50 at 24 h in data set [5] came to 270 µM.
